Laboratory results as given in ChEMBL document CHEMBL2176916, “Mimicking the intramolecular hydrogen bond: synthesis, biological evaluation, and molecular modeling of benzoxazines and quinazolines as potential antimalarial agents” (J Med Chem, 2012).
≈ marks a conversion by molar mass, not a printed value. Calls of active or inactive are those of the source. The rule behind the calls is not given here.

Columns and labels:
[1] = tested on: Plasmodium falciparum; experiment: Resistant index, ratio of IC50 for chloroquine-resistant Plasmodium falciparum W2 to IC50 for chloroquine-sensitive Plasmodium falciparum D10; format: functional
[2] = tested on: Plasmodium falciparum; experiment: Antiplasmodial activity against chloroquine-resistant Plasmodium falciparum W2 infected in human RBCs after 72 hrs by parasite lactate dehydrogenase assay; format: functional, organism-based; conditions: W2, 72 h
Outline: (§1)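 Asynchronous cultures (parasitemia 1−1.5%, 1% final hematocrit) in human type A-positive RBCs, RPMI 1640 with 1% AlbuMax, hypoxanthine, Hepes and glutamine. Exposed to serial dilutions (DMSO <1% final) for 72 h at 37 °C under 1% O₂/5% CO₂/94% N₂. Growth read as pLDH activity at OD₆₅₀ (modified Makler method).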

[3] = tested on: Plasmodium falciparum; experiment: Antiplasmodial activity against chloroquine-sensitive Plasmodium falciparum D10 infected in human RBCs after 72 hrs by parasite lactate dehydrogenase assay; format: functional, organism-based; conditions: D10, 72 h; outline: as §1
[4] = tested on: Plasmodium berghei; experiment: Antiplasmodium activity against chloroquine-sensitive Plasmodium berghei ANKA infected in BALB/c mouse assessed as decrease in parasitemia at 50 mg/kg, ip administered until day 4 measured 24 hrs post last dose by Giemsa staining; format: functional, organism-based; design: dose 50 mg/kg
Outline: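 Peters 4-day test, P. berghei ANKA, female 5-week-old BALB/c mice infected ip with 2 × 10⁷ parasitized erythrocytes. Single group of six mice given 50 mg/kg ip daily, starting 4 h post-infection through day 4. Parasitemia counted on Giemsa tail-blood smears 24 h after final treatment.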

[5] = Cytotoxicity against human HepG2 cells assessed as cell viability after 24 hrs by neutral red uptake assay; format: cell-based; conditions: read-out: TC50
Outline: (§2)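 NIH3T3 cells grown in DMEM and HepG2 in EMEM, both with 10% FCS, glutamine/penicillin/streptomycin and non-essential amino acids, 37 °C, 5% CO₂. Cells trypsinized at confluence and resuspended. Viability by neutral red uptake after 24 h exposure. Student's t test, p < 0.05.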

[6] = Cytotoxicity against mouse NIH/3T3 cells assessed as cell viability after 24 hrs by neutral red uptake assay; format: cell-based, NIH3T3; conditions: read-out: TC50; outline: as §2
[7] = Chemical stability of the compound at pH 2 at 37 degC after 1 hr by NMR analysis; format: physicochemical; conditions: buffer, pH 2, 1 h
[8] = Chemical stability of the compound at pH 7.4 at 37 degC by NMR analysis; format: physicochemical; conditions: buffer
[9] = Chemical stability in DMSO/D2O mixture solution at 25 degC by NMR analysis; format: physicochemical
[10] = organism: Oryctolagus cuniculus; experiment: Inhibition of rabbit kidney Na+/K+ ATPase hydrolytic activity assessed as inorganic phosphate production at 10 uM by malachite green staining-based colorimetric assay
Outline: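 Na⁺,K⁺-ATPase membrane fragments prepared from rabbit kidney outer medulla and used at about 1 μg/mL protein. Buffer: 25 mM MOPS pH 7.0, 100 mM NaCl, 20 mM KCl, 3 mM MgCl₂. Test agent at 10 μM, with ouabain as reference. Pi release measured by malachite green colorimetry.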

[11] = tested on: Plasmodium berghei; experiment: Antiplasmodium activity against chloroquine-sensitive Plasmodium berghei ANKA infected in BALB/c mouse assessed as decrease in parasitemia administered as po until day 4 measured 24 hrs post last dose by Giemsa staining; format: functional
Outline: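 P. berghei ANKA in female 5-week-old BALB/c mice (19 g), infected ip with 2 × 10⁷ parasitized erythrocytes. Fresh aqueous stocks (100 mg/mL) diluted 1.5-fold to give 6−7 doses from 4.4 to 50 mg/kg, given once daily by oral gavage starting 4 h post-infection through day 4. Parasitemia read from Giemsa tail-blood smears 24 h after last dose. ED50 from four-parameter logistic fit.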

[12] = tested on: CYP3A4; experiment: Metabolic stability in human liver microsomes assessed as compound ramining after 1 hr in presence of human recombinant CYP3A4; format: ADME, Microsome; conditions: in the assay text read “assessed” for “in human liver microsomes assessed”, read-out: Stability
Outline: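 Substrate at 1 μM final (0.25% organic solvent) incubated 1 h at 37 °C with recombinant hCYP3A4 (20 pmol/mL), with or without NADPH regenerating system. Stopped with acetonitrile. Result is % remaining from MS peak area with NADPH relative to without. CV typically within 10%.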

[13] = Aqueous solubility of the compound in water at pH 3 after 24 hrs; format: physicochemical
Outline: (§3)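 Prepared from 10 mM DMSO stock as 250 μM in 50 mM acetic acid (pH 3) or 50 mM ammonium acetate (pH 7.4), 2.5% DMSO final, in filter plates. Filtrate diluted 1:2 and run on UPLC/UV/TOF-MS at 254 nm. Solubility from sample UV area versus a 250 μM standard in acetonitrile/buffer.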

[14] = Aqueous solubility of the compound in water at pH 7.4 after 24 hrs; format: physicochemical; outline: as §3
[15] = biological target: T1, Chloroquine resistance transporter (Plasmodium falciparum, UniProt Q9N623); experiment: Inhibition of chloroquine-resistant Plasmodium falciparum Dd2 CRT expressed in Xenopus laevis oocytes assessed as reduction in [3H]-chloroquine uptake after 1.5 to 2 hrs
T1 sequence (Q9N623 whole entry): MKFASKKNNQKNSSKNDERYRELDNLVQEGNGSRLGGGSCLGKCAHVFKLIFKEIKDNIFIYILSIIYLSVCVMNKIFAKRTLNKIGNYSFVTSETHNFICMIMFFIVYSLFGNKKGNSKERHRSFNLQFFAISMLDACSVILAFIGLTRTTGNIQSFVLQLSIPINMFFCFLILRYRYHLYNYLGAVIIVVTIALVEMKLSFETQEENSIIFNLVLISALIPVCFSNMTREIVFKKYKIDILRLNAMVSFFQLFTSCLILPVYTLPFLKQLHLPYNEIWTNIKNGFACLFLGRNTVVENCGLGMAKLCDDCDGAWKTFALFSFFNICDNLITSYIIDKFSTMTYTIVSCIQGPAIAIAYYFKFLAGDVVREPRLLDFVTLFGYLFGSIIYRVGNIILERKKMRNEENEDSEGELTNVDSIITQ

[16] = biological target: T2, Chloroquine resistance transporter (Plasmodium falciparum) (UniProt Q9N623); experiment: Inhibition of chloroquine-sensitive Plasmodium falciparum D10 CRT expressed in Xenopus laevis oocytes assessed as [3H]-chloroquine uptake at 100 uM after 1.5 to 2 hrs; format: cell-based; conditions: Oocyte
T2 sequence (whole entry): T1 sequence (Q9N623 whole entry)
Outline: (§4)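 Oocytes injected with Dd2 or D10 PfCRT cRNA (20 ng per oocyte). Compound at 100 μM extracellular. [³H]CQ (0.3 μM) uptake measured 3−5 days post-injection over 1.5−2 h at 27.5 °C, in pH 6.0 medium containing 15 μM unlabeled CQ. 10 oocytes per treatment, five experiments. Compared by ANOVA with Tukey's test.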

[17] = biological target: T2, Chloroquine resistance transporter (Plasmodium falciparum); experiment: Inhibition of chloroquine-resistant Plasmodium falciparum Dd2 CRT expressed in Xenopus laevis oocytes assessed as reduction in [3H]-chloroquine uptake at 100 uM after 1.5 to 2 hrs; format: cell-based; conditions: Oocyte; outline: as §4
[18] = Chemical stability of the compound at pH 7.4 at 37 degC measured for 24 hrs by NMR analysis; format: physicochemical; conditions: buffer, pH 7.4, 24 h
[19] = Chemical stability of the compound at pH 2 at 37 degC measured for 24 hrs by NMR analysis; format: physicochemical; conditions: buffer, pH 2, 24 h
[20] = Intrinsic clearance in rat liver microsomes at 1 uM; format: ADME, Microsome; conditions: read-out: CLH
Outline: (§5)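 Substrate at 1 μM with 0.2 mg/mL mouse or rat liver microsomal protein in 100 mM phosphate, pH 7.4. Reaction started with NADPH regenerating system (1 mM NADPH, 10 mM G6P, 0.4 U/mL G6PDH) and stopped with acetonitrile at intervals over 0−45 min, in duplicate. HPLC-MS depletion fitted monoexponentially; Clint = k × V/P.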

[21] = Intrinsic clearance in mouse liver microsomes at 1 uM; format: ADME, Microsome; conditions: read-out: CLH; outline: as §5
[22] = Chemical stability of the compound at pH 7.4; format: physicochemical; conditions: buffer
[23] = biological target: Potassium voltage-gated channel subfamily H member 2 (Rattus norvegicus); experiment: Inhibition of rat ERG after 2 to 3 days by patch clamp assay

Row | SMILES | Ratio IC50 [1] | IC50 [2] | IC50 [3] | CC50 at 24 h [5] | CC50 at 24 h [6] | other results
1 | CCN(CC)Cc1ccc(Nc2ccnc3cc(Cl)ccc23)cc1O [ISOQUINE] | 1.1 | 31 nM | 27 nM |  |  | 
2 | CCN1COc2cc(Nc3ccnc4cc(Cl)ccc34)ccc2C1 | 3.1 | 72 nM | 23 nM | 6000 nM | 29000 nM | Activity [4]: Active; Stability [7]: Unstable; Stability [8]: Stable; Stability [9]: Stable
3 | CCCn1cnc2cc(Nc3ccnc4cc(Cl)ccc34)ccc2c1=O |  | > 1000 nM | > 1000 nM |  |  | 
4 | CCn1cnc2cc(Nc3ccnc4cc(Cl)ccc34)ccc2c1=O |  | > 1000 nM | > 1000 nM |  |  | 
5 | Clc1ccc2c(Nc3ccc4c(c3)NCN(Cc3ccccc3)C4)ccnc2c1 |  | 67 nM | 53 nM | 25000 nM | 40000 nM | inhibition [10]: 35%; ED50 [11]: 15.7 mg/kg; remaining at 1 h [12]: 18%; solubility at 24 h [13]: 122 µM (≈ 48.9 µg/mL); solubility ([14]; buffer, pH 7.4, 24 h, BLD = below limit of detection): BLD; IC50 [15]: 228000 nM; inhibition [16]: inactive; inhibition [17]: Active; Stability [18]: Stable; Stability [19]: Stable
6 | CCCN1COc2cc(Nc3ccnc4cc(Cl)ccc34)ccc2C1 | 2 | 40 nM | 21 nM |  |  | Stability [7]: Unstable; Stability [8]: Stable; Stability [9]: Stable
7 | CCN(CC)CCCC(C)Nc1ccnc2cc(Cl)ccc12 (configuration not stated) [CHLOROQUINE] |  |  |  | 31000 nM | > 80000 nM | 
8 | CCN1CNc2cc(Nc3ccnc4cc(Cl)ccc34)ccc2C1 | 5.4 | 60 nM | 11 nM |  |  | Stability [18]: Stable; Stability [19]: Stable
9 | O=c1c2ccc(Nc3ccnc4cc(Cl)ccc34)cc2ncn1Cc1ccc(CN2CCCC2)cc1 | 2.7 | 83 nM | 31 nM |  |  | 
10 | C[C@@H]1O[C@@H](O[C@H]2C[C@@H](O)[C@]3(CO)[C@H]4[C@H](O)C[C@]5(C)[C@@H](C6=CC(=O)OC6)CC[C@]5(O)[C@@H]4CC[C@]3(O)C2)[C@H](O)[C@H](O)[C@H]1O |  |  |  |  |  | inhibition [10]: Active
11 | CC(C)(C)NC(=O)[C@@H]1C[C@@H]2CCCC[C@@H]2CN1C[C@@H](O)[C@H](Cc1ccccc1)NC(=O)[C@H](CC(N)=O)NC(=O)c1ccc2ccccc2n1 |  |  |  |  |  | IC50 [15]: 13000 nM
12 | O=c1c2ccc(Nc3ccnc4cc(Cl)ccc34)cc2ncn1Cc1ccccc1 |  | > 1000 nM | > 1000 nM |  |  | 
13 | Clc1ccc2c(Nc3ccc4c(c3)OCN(Cc3ccccc3)C4)ccnc2c1 | 0.8 | 31 nM | 38 nM | 15000 nM | 40000 nM | Stability [7]: Unstable; Stability [8]: Stable; Stability [9]: Stable
14 | CCN(CC)Cc1cc(Nc2ccnc3cc(Cl)ccc23)ccc1O.Cl | 0.7 | 19 nM | 25 nM |  |  | 
15 | O=C1c2ccc(Nc3ccnc4cc(Cl)ccc34)cc2NCN1Cc1ccccc1 |  | > 1000 nM | > 1000 nM |  |  | 
16 | CCCN1CNc2cc(Nc3ccnc4cc(Cl)ccc34)ccc2C1 | 2.5 | 53 nM | 21 nM | 5700 nM | 17000 nM | inhibition [10]: 35%; ED50 [11]: 8.74 mg/kg; microsomal CLint at 1 µM [20]: 121 µL/min/mg; remaining at 1 h [12]: 43%; microsomal CLint at 1 µM [21]: 219 µL/min/mg; Stability [22]: 100%; solubility at 24 h [13]: 231 µM (≈ 81.5 µg/mL); solubility at 24 h ([14]; water, pH 7.4): 53 µM (≈ 18.7 µg/mL); inhibition [16]: inactive; inhibition [17]: Active; Stability [18]: Stable; Stability [19]: Stable; IC50 [23]: 22 nM; inhibition (INH) ([23]; rat): Dose-dependent effect
